# Rows were chosen to be rich in hits. Some 1.2% of all compounds tested hit in one or more screens of this group.
# PfG6PD inh – PfG6PD (Plasmodium falciparum) enzyme inhibition; PfGluPho enzyme, NADPH resazurin-diaphorase fluorescence; inhibition, % at 20 µM; actives 0.78% (n = 350,000); AID 504690;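 active means inhibition reaching at least a set limit at 20 µM in the primary screen, cut at about 59% in these data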;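 further: 0% = DMSO wells with substrate and 100% = DMSO wells lacking glucose-6-phosphate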
# Diaph inh CS – counter-screen for diaphorase-based assays: diaphorase inhibitors and chemical oxidizers. diaphorase resazurin-to-resorufin fluorescence, NADH, 16 min; bacterial (C. kluyveri) enzyme, not human. inhibition, % at 20 µM. actives 0.69% (n = 190,000). AID 1217;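 active means primary screen inhibition at 20 µM above a set limit, cut at about 50% in these data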;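 further: plate controls were DMSO with full reaction for no effect and wells lacking NADH for full effect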
#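 Assay system: diaphorase enzyme from Clostridium kluyveri; Input: enzyme working solution with 0.14 U/mL diaphorase; Timing: 16 min at room temperature; Technique: resorufin fluorescence, excitation 544 nm, emission 590 nm; Benchmarks: positive control minus NADH, DMSO neutral control.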
# HKDC1 inh – HKDC1 (human) hexokinase inhibition | recombinant HKDC1, G6PDH/diaphorase resazurin coupled fluorescence | Q2TB90 | actives 0.16% (n = 340,000) | inhibition, % at 20 µM;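 active means inhibition above about 35% when tested at 20 µM, limit read from the data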;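 further: plate controls were DMSO wells with enzyme for no effect and DMSO wells lacking enzyme for full effect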
# Target sequence (Q2TB90 whole entry, looked up): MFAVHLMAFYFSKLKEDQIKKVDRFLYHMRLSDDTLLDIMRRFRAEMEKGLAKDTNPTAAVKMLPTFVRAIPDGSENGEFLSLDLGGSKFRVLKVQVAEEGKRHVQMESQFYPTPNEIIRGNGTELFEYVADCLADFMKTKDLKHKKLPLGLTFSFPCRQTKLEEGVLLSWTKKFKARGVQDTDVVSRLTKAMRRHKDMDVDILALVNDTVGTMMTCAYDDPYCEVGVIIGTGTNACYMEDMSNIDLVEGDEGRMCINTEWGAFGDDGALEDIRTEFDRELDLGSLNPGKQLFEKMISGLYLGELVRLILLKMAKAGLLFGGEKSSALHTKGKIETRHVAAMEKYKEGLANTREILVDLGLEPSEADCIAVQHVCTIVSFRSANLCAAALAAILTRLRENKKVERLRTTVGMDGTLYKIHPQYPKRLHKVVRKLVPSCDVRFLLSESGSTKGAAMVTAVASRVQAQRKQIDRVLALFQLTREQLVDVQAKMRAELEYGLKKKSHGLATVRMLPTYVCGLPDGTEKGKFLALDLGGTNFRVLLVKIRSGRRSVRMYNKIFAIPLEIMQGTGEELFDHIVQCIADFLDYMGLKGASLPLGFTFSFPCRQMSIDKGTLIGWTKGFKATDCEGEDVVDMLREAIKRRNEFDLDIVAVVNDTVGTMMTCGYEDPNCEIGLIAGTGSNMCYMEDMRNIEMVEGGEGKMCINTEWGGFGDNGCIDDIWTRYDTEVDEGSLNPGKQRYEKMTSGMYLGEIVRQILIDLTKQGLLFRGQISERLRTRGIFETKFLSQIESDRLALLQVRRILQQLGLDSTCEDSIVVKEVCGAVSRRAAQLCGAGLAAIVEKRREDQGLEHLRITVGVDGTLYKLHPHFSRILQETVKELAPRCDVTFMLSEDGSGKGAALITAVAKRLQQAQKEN
#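 Test system: HK5 enzyme. Quantity: 5 µg/mL HK5 final. Reagent: glucose and ATP substrates. Schedule: 90 min reaction incubation at room temperature, dark. Technique: resazurin-to-resorufin fluorescence via G6PDH and diaphorase coupling, 525/613 nm. Control set: DMSO wells with and without enzyme mix.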
# G6PDH counter – inhibits Leuconostoc G6PDH, flagging false hits in G6PDH-based assays; actives 0.12% (n = 200,000); inhibition, % at 5 µM; AID 1020; Purified L. mesenteroides G6PDH, diaphorase/resazurin coupled fluorescence, 45 min; in the data active means inhibition above about 50%
# Diaph act CS – activates diaphorase or chemically reduces, flagging diaphorase assay artifacts | Diaphorase/resazurin coupled assay, resorufin fluorescence, 16 min; active compounds read high; 1 = vehicle wells, 0 = NADH-free wells | activation factor at 20 µM | actives 0.005% (n = 190,000);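 active means diaphorase activity raised at least twofold by the compound at 20 µM; inactive means activation factor below 2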
#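 System – purified diaphorase enzyme from Clostridium kluyveri · Input – enzyme 0.07 U/mL final · Also added – final NADH 0.114 mM, resazurin 0.1 mM · Measured by – fluorescence of resorufin, 544 nm excitation, 590 nm emission · Timing – 16 min enzyme reaction, ambient temperature · Measure – resorufin increase flagging diaphorase activators or reducers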
# PfG6PD confirm – PfG6PD inhibition, single-dose confirmed | recombinant PfGluPho, NADPH-diaphorase-resazurin fluorescence | shares compounds with PfG6PD inh | actives 34% (n = 2,400) | inhibition, % at 20 µM;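 active means inhibition of at least 50% at 20 µM in any single replicate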;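 further: 0% = DMSO with substrate and 100% = DMSO lacking glucose-6-phosphate substrate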
# Diaphorase 10uM – diaphorase inhibition or oxidation at 10 uM NADPH | shares compounds with PfG6PD inh | diaphorase-coupled resazurin reduction, fluorescence, NADPH 10 uM | inhibition, % at 20 µM | actives 39% (n = 820) | AID 504862;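 active means average inhibition reaching 50% or more with the compound at 20 µM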;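 further: resorufin red fluorescence formed as diaphorase reduces resazurin using NADPH; 0% = DMSO with enzyme and 100% = DMSO without enzyme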
# Diaph ctr 30uM – counter-screen for P. falciparum G6PD inhibitors: diaphorase inhibitors, oxidizers; AID 504863; actives 29% (n = 820); Diaphorase/resazurin coupled assay, resorufin fluorescence, 30 uM NADPH; shares compounds with PfG6PD inh; inhibition, % at 20 µM;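 active means inhibition averaging 50% or more, tested at 20 µM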;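 further: 0% = DMSO with enzyme and 100% = DMSO wells lacking diaphorase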
# * = called active by the depositor; / = no result shown.
SMILES,PfG6PD inh,Diaph inh CS,HKDC1 inh,G6PDH counter,Diaph act CS,PfG6PD confirm,others
CC(C)OC(=O)c1ccc(NC(=O)c2cccc(-n3cnnn3)c2)cc1,-2,/,1,/,/,/,
Cc1ccc(-n2c(SCC(=O)Nc3cc(C)on3)nc3c(c2=O)SC(C)C3)cc1 (stereo unspecified),84*,11,0,18,0.9,31,
COc1cc(/C=C/C(=O)O)cc(S(=O)(=O)Nc2ccccc2Oc2ccccc2)c1OC,-6,/,-5,/,/,/,
CC(C)(C)OC(=O)N(Cc1ccccc1)Cc1ccccc1OCc1cccc(NC(=O)c2ccccc2)c1,18,/,0,/,/,/,
CCCNC(=O)c1ccc2c(=O)n(Cc3ccco3)c(=S)[nH]c2c1,4,19,0,-5,0.8,/,
O=C(COC(=O)Cc1ccccc1)NCc1ccc2c(c1)OCO2,-12,/,-1,/,/,/,
O=C1c2ccccc2C(=O)c2c1cccc2N1CCCC1,-11,22,23,16,0.8,/,
C=CCn1c(C)cc(C2=NNC(=Nc3ccc(C)cc3)SC2)c1C,23,1,-8,2,1,/,
COC(=O)c1cc(S(=O)(=O)N2CCOCC2)c(Cl)cc1N1CCOCC1,-9,3,-6,-2,1,/,
Cc1cccc(N/N=C/c2ccc(O)c(O)c2O)c1,84*,/,14,/,/,44,
CC(CNC(=O)COC(=O)c1ccco1)c1ccccc1 (stereo unspecified),2,/,4,/,/,/,
CN(C)c1ccc(C=Nc2ccc(N(C)C)cc2)cc1,66*,33,7,7,0.7,47,
CC(C)c1ccccc1NC(=O)COC(=O)c1cc(=O)[nH]c(=O)[nH]1,22,3,-11,6,1,/,
O=C1SC(SC(=Nc2ccccc2)Nc2ccccc2)C(=O)N1c1ccccc1 (stereo unspecified),60*,24,-8,3,0.8,19,
C/C(Cn1nnc([N+](=O)[O-])n1)=N\NC(=O)c1ccccc1Cl,56,16,-2,11,0.8,/,
O=C1/C(=N\S(=O)(=O)c2cccs2)C([n+]2ccccc2)=C([O-])c2ccccc21,65*,/,10,/,/,29,
COc1cc(/C=C/C(=O)O)ccc1OS(=O)(=O)c1c(C)cc(C)cc1C,-3,/,-1,/,/,/,
CC(=NNC(=S)N1CCCC1)c1ccccn1,67*,/,/,/,/,12,
Nc1cccc(-c2nc3ccc(C(=O)c4ccccc4)cc3[nH]2)c1,62*,/,2,/,/,14,
COc1ccc(OC)c(-n2c(=S)[nH]c3c(sc(=S)n3-c3ccccc3C)c2=O)c1,43,2,-1,8,1,/,
O=C(/C=C/c1cccs1)Nc1nc(-c2ccccc2)cs1,9,17,-3,-70,0.8,/,
FC(F)(F)c1cc(CO[C@@H]2CCCN[C@@H]2c2ccccc2)cc(C(F)(F)F)c1,67*,/,-1,/,/,22,
NC(=S)N/N=C/c1c[nH]c2ccccc12,22,/,-1,/,/,/,
CC1=C(C)CS(=O)N(S(=O)(=O)c2ccc(Cl)cc2)C1 (stereo unspecified),60*,7,9,9,0.9,49*,Diaphorase 10uM=2;Diaph ctr 30uM=3
O=C(COc1ccccc1F)Nc1nnc(C2CCCC2)s1,-3,/,-1,/,/,/,
SMILES,PfG6PD inh,Diaph inh CS,HKDC1 inh,G6PDH counter,Diaph act CS,PfG6PD confirm,others
CCOC(=O)c1c(NC(=O)c2ccoc2C)sc(C)c1C,2,22,3,-4,0.8,/,
O=S(=O)(c1ccccc1)N(CC1CO1)c1cc(Cl)ccc1Cl (stereo unspecified),-20,/,6,/,/,/,
Cc1cccc(CSc2nc(N)c(C#N)c(-c3cccs3)c2C#N)c1,15,18,5,4,0.8,/,
COCc1cccc(N2C(=O)CC(C3C=C(C)C4C(=O)N(c5cccc(COC)c5)C(=O)C4C3)C2=O)c1 (stereo unspecified),2,14,-8,4,0.9,/,
CC1CC(C)CN(C(=O)Cn2c(=O)n(CCCC(=O)NCc3ccco3)c(=O)c3sccc32)C1 (stereo unspecified),-1,/,-5,/,/,/,
Cc1ccc(-c2c(C(=O)N/N=C/c3ccc(C)o3)nnn2-c2nonc2N)cc1,79*,/,1,/,/,60*,Diaphorase 10uM=63*;Diaph ctr 30uM=47
O=C(Nc1ccccn1)c1cc2ccccc2cc1O,67*,/,7,/,/,22,
O=C(NCc1ccc(F)cc1)c1cc2ccccc2o1,3,/,-4,/,/,/,
COC1=C(c2ccccc2)C(=O)c2ccccc2C1=O,24,8,11,46,0.9,/,
CCOC(=O)CN1C(=O)N[C@@H](c2ccco2)C(C(=O)OC)=C1C,-6,/,-1,/,/,/,
CCc1ccc(N(CC(=O)NC(C)(C)C)C(=O)CCC(=O)Nc2ccccn2)cc1,-10,/,-3,/,/,/,
COc1cc(C(=O)Nc2scc(-c3ccc(C)cc3)c2C(=O)O)cc(OC)c1OC,76*,/,5,/,/,35,
O=C1/C(=C/c2ccccc2O)SC(=S)N1Cc1cccnc1,62*,7,-2,-8,0.9,-9,
CN(C)c1ccc(NC(=O)c2cc3c(=O)n4ccccc4nc3n2C)cc1,62*,/,11,/,/,8,
NC(=S)NNc1cc(Cl)cc(Cl)c1,71*,22,-3,11,0.8,14,
c1ccc(SSc2ccccn2)nc1,68*,/,-2,/,/,58*,Diaphorase 10uM=-24;Diaph ctr 30uM=-27
Cc1ccc(Cc2c(-c3ccc(Cl)cc3)nc3ccc(Cl)cn23)cc1,86*,/,/,/,/,0,
COc1ccc(OC)c(-c2c3c([nH]c(=S)c2C#N)CCCC3)c1,61*,11,2,3,0.9,27,
CC(=O)c1cccc(NC(=O)c2ccc(N(C)S(=O)(=O)c3ccc(C)cc3)cc2)c1,63*,/,3,/,/,12,
O=C(NC1CCS(=O)(=O)C1)/C(=C\c1ccco1)NC(=O)c1ccccc1 (stereo unspecified),11,/,-5,/,/,/,
COc1nc(-c2ccc(Cl)cc2Cl)nc2ccccc12,-6,/,-5,/,/,/,
Cn1c(C(=O)Nc2ccc3c(c2)OCO3)cc2sccc21,81*,19,8,2,0.8,22,
COC(=O)CCC(=O)OC1(C)C(=O)C2=CN(CCc3ccccn3)C(c3ccc(OC)cc3)=CC2=C(Br)C1=O (stereo unspecified),99*,/,33,/,/,41,
COc1ccc(CN2CCN(Cc3ccc(C(F)(F)F)cc3)CC2)cc1,1,/,-2,/,/,/,
Cc1ccc(/C=N/NC(=O)CSc2nc3ccccc3n2C)s1,117*,6,-1,9,0.9,87*,Diaphorase 10uM=93*;Diaph ctr 30uM=79*
CCC(CN(C)C)Oc1cc(NCc2ccccc2)c2ncn(C(C)C)c2c1 (stereo unspecified),58,/,21,/,/,/,
Cc1cc(C(=O)CSc2nnc(C3CC3)n2C2CC2)c(C)n1C(C)C,43,/,2,/,/,19,
COc1cc(N/C(N)=N/c2nc(C)cc(C)n2)cc(OC)c1,-18,/,-1,/,/,/,
